These compounds were tested against Glutamate carboxypeptidase 2 (Rattus norvegicus, UniProt P70627) (assay: Inhibitory concentration against rat brain NAALADase (Folate hydrolase)).
Procedure, shortened: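 IC50 values were determined by a method described elsewhere, from two to four independent determinations each. The values refer to racemic material.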

Sequence of Glutamate carboxypeptidase 2 (P70627 whole entry): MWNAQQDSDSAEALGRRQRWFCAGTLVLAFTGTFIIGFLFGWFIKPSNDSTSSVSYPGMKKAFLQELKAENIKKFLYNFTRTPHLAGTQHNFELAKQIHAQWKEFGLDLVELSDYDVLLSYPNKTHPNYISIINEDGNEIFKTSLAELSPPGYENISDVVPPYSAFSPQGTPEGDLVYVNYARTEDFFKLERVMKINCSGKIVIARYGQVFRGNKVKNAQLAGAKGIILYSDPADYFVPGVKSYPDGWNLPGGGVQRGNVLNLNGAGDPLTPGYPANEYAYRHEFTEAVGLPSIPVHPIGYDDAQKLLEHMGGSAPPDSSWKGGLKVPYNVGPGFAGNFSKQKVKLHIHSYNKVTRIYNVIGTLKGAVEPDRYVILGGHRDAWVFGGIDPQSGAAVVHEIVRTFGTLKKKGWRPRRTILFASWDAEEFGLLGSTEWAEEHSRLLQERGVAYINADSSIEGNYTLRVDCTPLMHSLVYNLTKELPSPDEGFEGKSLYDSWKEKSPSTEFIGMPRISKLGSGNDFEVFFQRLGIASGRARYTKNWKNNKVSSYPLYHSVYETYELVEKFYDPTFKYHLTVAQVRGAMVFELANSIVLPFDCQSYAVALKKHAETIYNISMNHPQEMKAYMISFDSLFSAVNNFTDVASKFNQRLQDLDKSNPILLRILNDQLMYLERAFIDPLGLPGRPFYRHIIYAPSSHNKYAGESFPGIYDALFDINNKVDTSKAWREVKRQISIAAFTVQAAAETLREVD

Row | SMILES | IC50
1 | O=C(O)CCC(CP(=O)(O)C(O)c1ccncc1)C(=O)O (stereo not given) | 0.01 µM
2 | N#CCCC(CP(=O)(O)O)C(=O)O (stereo not given) | 0.335 µM
3 | O=C(O)CCC(CP(=O)(O)Cc1cc(F)cc(F)c1)C(=O)O (stereo not given) | 0.049 µM
4 | O=C(O)C(CCc1ccccc1)CP(=O)(O)O (stereo not given) | 0.199 µM
5 | O=C(O)C(Cc1cccc(O)c1)CP(=O)(O)O (stereo not given) | 0.508 µM
6 | O=C(O)CC(CP(=O)(O)O)C(=O)O (stereo not given) | 2.2 µM
7 | CCCP(=O)(O)CC(CCC(=O)O)C(=O)O (stereo not given) | 0.36 µM
8 | O=C(O)CCC(CP(=O)(O)Cc1cc(C(F)(F)F)cc(C(F)(F)F)c1)C(=O)O (stereo not given) | 0.055 µM
9 | Cc1ccc(CP(=O)(O)CC(CCC(=O)O)C(=O)O)cc1 (stereo not given) | 0.068 µM
10 | O=C(O)CCC(CP(=O)(O)CNCc1ccccc1)C(=O)O (stereo not given) | 0.059 µM
11 | O=C(O)CCC(CP(=O)(O)c1ccccc1)C(=O)O (stereo not given) | 2.93 µM

Further compounds by falling IC50, results first:

Row | IC50 | SMILES
12 | 0.548 µM | O=C(O)C(Cc1ccccc1)CP(=O)(O)O (stereo not given)
13 | 0.185 µM | O=C(O)CCCC(CP(=O)(O)O)C(=O)O (stereo not given)
14 | 0.175 µM | O=C(O)C(CCC1N=NN=N1)CP(=O)(O)O (stereo not given)
15 | 0.156 µM | O=C(O)CCC(CP(=O)(O)Cc1ccccc1F)C(=O)O (stereo not given)
16 | 0.149 µM | O=C(O)CCC(CP(=O)(O)CCc1ccccc1)C(=O)O (stereo not given)
17 | 0.143 µM | Nc1cccc(CP(=O)(O)CC(CCC(=O)O)C(=O)O)c1 (stereo not given)
18 | 0.095 µM | CC(CP(=O)(O)CC(CCC(=O)O)C(=O)O)C(=O)OCc1ccccc1 (stereo not given)
19 | 0.082 µM | O=C(O)CCC(CP(=O)(O)Cc1c(F)c(F)c(F)c(F)c1F)C(=O)O (stereo not given)
20 | 0.053 µM | O=C(O)CCC(CP(=O)(O)Cc1ccccc1)C(=O)O (stereo not given)
21 | 0.016 µM | O=C(O)CCC(CP(=O)(O)C(O)c1cccc(F)c1)C(=O)O (stereo not given)
22 | 0.003 µM | COc1ccc(NCP(=O)(O)CC(CCC(=O)O)C(=O)O)cc1 (stereo not given)
23 | 0.002 µM | O=C(O)CCC(CP(=O)(O)CC(Cc1ccccc1)C(=O)O)C(=O)O (stereo not given)
24 | 0.0015 µM | CC(CP(=O)(O)CC(CCC(=O)O)C(=O)O)C(=O)O (stereo not given)
25 | 0.0005 µM | O=C(O)CCC(CP(=O)(O)CC(CCC(=O)O)C(=O)O)C(=O)O (stereo not given)

Reference: ChEMBL document CHEMBL1134287, “Design and pharmacological activity of phosphinic acid based NAALADase inhibitors” (J Med Chem, 2001)
